Laboratory results published in ChEMBL document CHEMBL5303300, “EUbOPEN Chemogenomics Library - Multiplex” (2023).
Where “and” joins values, the source holds several entries; their conditions need not be identical. Equal entries are not always repeated.

Assays:
HEK-293T = assay: Multiplex assay against HEK293T; assay type: toxicity, cell-based; details: human, number of replicates 2
Summary of the method: (§1)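 Imaging took place on a CQ1 microscope at 37°C and 5% CO2 once compound had been added to live cells stained at seeding with Hoechst33342, BioTracker Green Microtubule Cytoskeleton Dye, MitoTracker Red and Annexin V Alexa Fluor 680. CellPathfinder machine-learning gating classed cells as Hoechst high-intensity objects or normal cells, classed normal cells as having healthy, pyknosed or fragmented nuclei, and classed pyknosed cells as mitotic or apoptotic. Tubulin, mitochondrial-mass and membrane-permeability phenotypes are per cents of the healthy-nucleus cells.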

U2OS = assay: Multiplex assay against U2OS; assay type: toxicity, cell-based; details: human, number of replicates 2; summary of the method: as §1
[1] = 24 h, 1 µM, compound concentration 1 uM
[2] = 24 h, 10 µM, compound concentration 10 uM
[3] = 48 h, 1 µM, compound concentration 1 uM
[4] = 48 h, 10 µM, compound concentration 10 uM
[5] = 12 h, 1 µM, compound concentration 1 uM
[6] = 12 h, 10 µM, compound concentration 10 uM

Compound: COc1cccc(Cn2cc(C(=O)Nc3ccc(C)c(S(=O)(=O)N4CCOCC4)c3)c(-c3ccc(C)cc3)n2)c1
- Population Mitochondria Different-Phenotype (%) (HEK-293T; [1]): 13% and 12%
- Population Mitotic Cells (%) (HEK-293T; [1]): 53% and 57%
- Population Normal (%) (HEK-293T; [1]): 90% and 93%
- Population Pyknosed Nuclei (%) (HEK-293T; [1]): 9% and 8%
- Population Tubulin-Different-Phenotype (%) (HEK-293T; [1]): 59%
- Total Cell Count (HEK-293T; [1]): 851 and 807
- Population Apoptotic (%) (HEK-293T; [2]): 34% and 50%
- Population Fragmented Nuclei (%) (HEK-293T; [2]): 3% and 2%
- Population Healthy Nuclei (%) (HEK-293T; [2]): 81% and 83%
- Population Hoechst High Intensity Objects (%) (HEK-293T; [2]): 8%
- Population Membrane Permeable-Phenotype (%) (HEK-293T; [2]): 19% and 22%
- Population Mitochondria Different-Phenotype (%) (HEK-293T; [2]): 21% and 22%
- Population Mitotic Cells (%) (HEK-293T; [2]): 65% and 50%
- Population Normal (%) (HEK-293T; [2]): 91%
- Population Pyknosed Nuclei (%) (HEK-293T; [2]): 15% and 13%
- Population Tubulin-Different-Phenotype (%) (HEK-293T; [2]): 90%
- Total Cell Count (HEK-293T; [2]): 684 and 610
- Population Apoptotic (%) (HEK-293T; [3]): 27% and 29%
- Population Fragmented Nuclei (%) (HEK-293T; [3]): 8%
- Population Healthy Nuclei (%) (HEK-293T; [3]): 87% and 85%
- Population Hoechst High Intensity Objects (%) (HEK-293T; [3]): 9%
- Population Membrane Permeable-Phenotype (%) (HEK-293T; [3]): 7%
- Population Mitochondria Different-Phenotype (%) (HEK-293T; [3]): 3% and 4%
- Population Mitotic Cells (%) (HEK-293T; [3]): 72% and 70%
- Population Normal (%) (HEK-293T; [3]): 90%
- Population Pyknosed Nuclei (%) (HEK-293T; [3]): 4% and 5%
- Population Tubulin-Different-Phenotype (%) (HEK-293T; [3]): 39% and 45%
- Total Cell Count (HEK-293T; [3]): 1564 and 1391
- Population Apoptotic (%) (HEK-293T; [4]): 23% and 62%
- Population Fragmented Nuclei (%) (HEK-293T; [4]): 5%
- Population Healthy Nuclei (%) (HEK-293T; [4]): 86% and 83%
- Population Hoechst High Intensity Objects (%) (HEK-293T; [4]): 9%
- Population Membrane Permeable-Phenotype (%) (HEK-293T; [4]): 26% and 27%
- Population Mitochondria Different-Phenotype (%) (HEK-293T; [4]): 13% and 12%
- Population Mitotic Cells (%) (HEK-293T; [4]): 76% and 37%
- Population Normal (%) (HEK-293T; [4]): 90%
- Population Pyknosed Nuclei (%) (HEK-293T; [4]): 7% and 10%
- Population Tubulin-Different-Phenotype (%) (HEK-293T; [4]): 87% and 91%
- Total Cell Count (HEK-293T; [4]): 752 and 689
- Population Apoptotic (%) (U2OS; [5]): 33% and 76%
- Population Healthy Nuclei (%) (U2OS; [5]): 46% and 76%
- Population Hoechst High Intensity Objects (%) (U2OS; [5]): 0%
- Population Membrane Permeable-Phenotype (%) (U2OS; [5]): 7% and 0%
- Population Mitochondria Different-Phenotype (%) (U2OS; [5]): 0% and 4%
- Population Mitotic Cells (%) (U2OS; [5]): 66% and 23%
- Population Normal (%) (U2OS; [5]): 100%
- Population Pyknosed Nuclei (%) (U2OS; [5]): 21% and 13%
- Population Tubulin-Different-Phenotype (%) (U2OS; [5]): 38% and 54%
- Population Apoptotic (%) (U2OS; [6]): 71% and 52%
- Population Healthy Nuclei (%) (U2OS; [6]): 45% and 79%
- Population Hoechst High Intensity Objects (%) (U2OS; [6]): 0%
- Population Membrane Permeable-Phenotype (%) (U2OS; [6]): 47% and 38%
- Population Mitochondria Different-Phenotype (%) (U2OS; [6]): 11% and 9%
- Population Mitotic Cells (%) (U2OS; [6]): 28% and 47%
- Population Normal (%) (U2OS; [6]): 100%
- Population Pyknosed Nuclei (%) (U2OS; [6]): 37% and 17%
- Population Tubulin-Different-Phenotype (%) (U2OS; [6]): 88% and 90%
- Population Apoptotic (%) (U2OS; [1]): 37% and 76%
- Population Fragmented Nuclei (%) (U2OS; [1]): 24% and 8%
- Population Healthy Nuclei (%) (U2OS; [1]): 48% and 78%
- Population Hoechst High Intensity Objects (%) (U2OS; [1]): 0%
- Population Mitochondria Different-Phenotype (%) (U2OS; [1]): 14% and 5%
- Population Mitotic Cells (%) (U2OS; [1]): 62% and 23%
- Population Normal (%) (U2OS; [1]): 100% and 99%
- Population Pyknosed Nuclei (%) (U2OS; [1]): 27% and 13%
- Population Tubulin-Different-Phenotype (%) (U2OS; [1]): 64% and 65%
- Population Apoptotic (%) (U2OS; [2]): 60% and 72%
- Population Fragmented Nuclei (%) (U2OS; [2]): 15% and 6%
- Population Healthy Nuclei (%) (U2OS; [2]): 46% and 70%
- Population Hoechst High Intensity Objects (%) (U2OS; [2]): 0%
- Population Membrane Permeable-Phenotype (%) (U2OS; [2]): 44% and 47%
- Population Mitotic Cells (%) (U2OS; [2]): 40% and 27%
- Population Normal (%) (U2OS; [2]): 100%
- Population Pyknosed Nuclei (%) (U2OS; [2]): 38% and 23%
- Population Tubulin-Different-Phenotype (%) (U2OS; [2]): 94% and 90%
- Population Apoptotic (%) (U2OS; [3]): 45% and 67%
- Population Healthy Nuclei (%) (U2OS; [3]): 48% and 83%
- Population Hoechst High Intensity Objects (%) (U2OS; [3]): 0%
- Population Membrane Permeable-Phenotype (%) (U2OS; [3]): 10% and 3%
- Population Mitochondria Different-Phenotype (%) (U2OS; [3]): 10% and 4%
- Population Mitotic Cells (%) (U2OS; [3]): 54% and 32%
- Population Normal (%) (U2OS; [3]): 100%
- Population Pyknosed Nuclei (%) (U2OS; [3]): 26% and 12%
- Population Tubulin-Different-Phenotype (%) (U2OS; [3]): 65% and 80%
- Population Apoptotic (%) (U2OS; [4]): 73% and 70%
- Population Fragmented Nuclei (%) (U2OS; [4]): 7% and 21%
- Population Healthy Nuclei (%) (U2OS; [4]): 63% and 32%
- Population Hoechst High Intensity Objects (%) (U2OS; [4]): 0%
- Population Membrane Permeable-Phenotype (%) (U2OS; [4]): 56% and 33%
- Population Mitochondria Different-Phenotype (%) (U2OS; [4]): 21% and 16%
- Population Mitotic Cells (%) (U2OS; [4]): 26% and 29%
- Population Normal (%) (U2OS; [4]): 99% and 100%
- Population Pyknosed Nuclei (%) (U2OS; [4]): 28% and 45%
- Population Tubulin-Different-Phenotype (%) (U2OS; [4]): 85% and 100%
